Screening data: PubChem BioAssay, several laboratories
SUMO Mot1 rescue = yeast Mot1-301 growth rescue at high temperature, primary screen, SUMOylation pathway inhibitor project, S. cerevisiae, ATP luminescence, 38.5C; S. cerevisiae Mot1-301 growth rescue; percent above DMSO median, 100 means doubled; growth rescue, % at 18.8 µM; 320,000 compounds, 1% hits;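 active = every valid replicate shows activation above 250% relative to neutral control wells; inactive = the rest, any valid replicate at or below 250%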;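 note: OY570 slx delta 5 strain wells were the positive control but not used for scaling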
RTF Ca sens inh = cardiac RTF calcium sensitivity inhibitors, primary screen, biochemical, IANBD-TnC fluorescence, EC70 calcium. inhibition, % at 7.15 µM. 340,000 compounds, 0.12% hits. AID 493244, 2011. IANBD-labeled cardiac RTF, Ca2+ fluorescence;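 active = inhibition above the mean inhibition of all tested compounds plus 3 SD, cut at about 17% in these data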;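 note: assay run at fixed EC70 calcium of 1.6 mM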
Efflux pump mplx = inhibitors of Candida efflux pumps in yeast, primary screen, S. cerevisiae, Nile Red, multiplex; inhibition, % at 10 µM; S. cerevisiae Candida pump triplex; AID 485275, 2010; 330,000 compounds, 0.44% hits;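 active = plate passing quality check with inhibition over a set limit, or well fluorescence over plate mean plus 4 SD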;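 note: Nile Red retained in pooled yeast measured as flow cytometry median fluorescence; 0% = buffer negative control and 100% = Enniatin B positive control; higher means more Nile Red kept so more efflux inhibition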
cardiac RTF act = cardiac RTF calcium sensitivity activators, primary screen, biochemical, IANBD-TnC fluorescence, EC20 calcium; Troponin I, cardiac muscle (Homo sapiens) + Troponin T, cardiac muscle (Homo sapiens) + …; IANBD-labeled TnC RTF fluorescence at EC20 calcium; 0% EC20 calcium, 100% full calcium; activation, % at 7.2 µM; 340,000 compounds, 0.24% hits;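 active = activation above the mean over all tested compounds plus 3 SD, cut at about 30% in these data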;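 note: rise in fluorescence read as greater calcium sensitivity of cardiac thin filaments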
UCH37 inh = inhibitors of human UCH37 deubiquitinase, primary screen, biochemical, Ub-AMC cleavage, fluorescence. 330,000 compounds, 0.33% hits. inhibition, % (test concentration not listed). AID 588478, 2011. Ubiquitin carboxyl-terminal hydrolase isozyme L5 (Homo sapiens), Q9Y5K5. purified proteasome/UCH37;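 active = mean inhibition over replicate wells above about 20%, limit read from the data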;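 note: 0% = compound-free wells with enzyme and 100% = wells lacking proteasome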
Target sequence (Q9Y5K5 whole entry, looked up): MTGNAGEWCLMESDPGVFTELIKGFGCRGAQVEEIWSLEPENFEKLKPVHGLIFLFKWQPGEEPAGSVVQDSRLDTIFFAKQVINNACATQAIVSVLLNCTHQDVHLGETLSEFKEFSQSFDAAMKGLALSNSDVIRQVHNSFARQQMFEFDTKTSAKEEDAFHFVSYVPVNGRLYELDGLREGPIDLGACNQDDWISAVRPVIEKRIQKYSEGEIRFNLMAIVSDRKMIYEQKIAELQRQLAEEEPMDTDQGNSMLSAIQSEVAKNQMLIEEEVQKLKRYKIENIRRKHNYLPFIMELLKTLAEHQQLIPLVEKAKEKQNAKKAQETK
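Schedule: 30 min plus 25 min, room temperature / Material: human UCH37 within purified proteasomes / Technique: AMC fluorescence intensity at 355/460 nm / Buffer or medium: pH 7.4 Tris-HCl (50 mM) with ovalbumin, ATP-MgCl2, DTT / Controls: wells without proteasome as full block, compound-free enzyme plus substrate as uninhibited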
ARNT-TACC3 inh = disruptors of ARNT/TACC3 protein interaction, primary screen, biochemical, AlphaScreen, single concentration; inhibition, % at 9.99 µM; Transforming acidic coiled-coil-containing protein 3 (Homo sapiens), Q9Y6A5; AlphaScreen His-ARNT PAS-B/GST-TACC3 binding, luminescence; TACC3 fragment carries E629A point mutation; AID 623870, 2012; 390,000 compounds, 0.66% hits;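 active = mean inhibition of replicates at least 50% and at least half of replicates each reaching 50%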;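 note: 0% = complete ARNT plus TACC3 wells and 100% = ARNT alone without TACC3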
The depositor's hits bear a star. Only some compounds are listed: those with a hit (about 2.1% of all), similar ones and a draw of the others.

For Nc1c(C(=O)Nc2ccccc2F)sc2nc(Cc3ccccc3)cc(C(F)(F)F)c12 the results were SUMO Mot1 rescue 5, RTF Ca sens inh -8, Efflux pump mplx 0, cardiac RTF act 49*, UCH37 inh -41 and ARNT-TACC3 inh -8.
CCCOc1ccc(Cc2nn3c(=O)/c(=C/c4ccco4)sc3nc2=O)cc1 was read as SUMO Mot1 rescue 2, RTF Ca sens inh -8, Efflux pump mplx 0, cardiac RTF act 1 and ARNT-TACC3 inh 32*.
O=C(NN=Cc1ccccc1)c1ccccc1-n1cccc1 was read as UCH37 inh 2.
CCN1CCN(c2cc(-c3ccccc3)nc3cc(-c4cccc(F)c4)nn23)CC1 was read as SUMO Mot1 rescue 128, RTF Ca sens inh 5, Efflux pump mplx 1.3*, cardiac RTF act -7, UCH37 inh -149 and ARNT-TACC3 inh -13.
CCOc1ccccc1C(=O)N/N=C/c1cccc2cccnc12 was read as SUMO Mot1 rescue 13, RTF Ca sens inh 2, Efflux pump mplx 0, cardiac RTF act 2 and ARNT-TACC3 inh 72*.
For Cc1cc([N+](=O)[O-])nn1CC(=O)NN=Cc1ccccc1O the results were UCH37 inh 1.
For COCc1nnc(NC(=O)c2ccc(S(=O)(=O)N3CCOCC3)cc2)o1 the results were SUMO Mot1 rescue -13, RTF Ca sens inh -12, Efflux pump mplx 0, cardiac RTF act 14, UCH37 inh 5 and ARNT-TACC3 inh 45*.
For CN(N=Cc1ccc(Cl)cc1)c1ncc(Cl)cc1C(F)(F)F the results were UCH37 inh 7.
`COc1ccc(S(=O)(=O)N(C)c2ccc(C(=O)N3CCC(C(N)=O)CC3)cc2)cc1OC` gave SUMO Mot1 rescue 345*, RTF Ca sens inh 3, Efflux pump mplx 0, cardiac RTF act -9 and UCH37 inh 3.
For O=C(NN=Cc1ccc[nH]1)c1cccc([N+](=O)[O-])c1 the results were UCH37 inh 7.
CS(=O)(=O)Nc1nc2n(n1)C(c1ccccc1)C=C(c1ccc(Br)cc1)N2 (stereo not drawn) was read as SUMO Mot1 rescue 3, RTF Ca sens inh -78, Efflux pump mplx 0, cardiac RTF act 82*, UCH37 inh -194 and ARNT-TACC3 inh -6.
CN(C(=O)COC(=O)c1cncc(Br)c1)C1CCCCC1 was read as SUMO Mot1 rescue 8, RTF Ca sens inh -2, Efflux pump mplx 0, cardiac RTF act -2, UCH37 inh 2 and ARNT-TACC3 inh -4.
`Cc1ccc(C(NC(=O)C(C)C)c2cc([N+](=O)[O-])c3cccnc3c2O)cc1` (stereo not drawn) gave SUMO Mot1 rescue -12, RTF Ca sens inh -1, Efflux pump mplx 0, cardiac RTF act 0, UCH37 inh 6 and ARNT-TACC3 inh 50*.
CCOc1cc(Br)cc(/C=N/NC(=O)c2cccnc2)c1O was read as SUMO Mot1 rescue 175, RTF Ca sens inh 0, Efflux pump mplx 0, cardiac RTF act 2 and ARNT-TACC3 inh 56*.
O=C(O)c1cc(-c2ccc(/C=N/Nc3ccc(Cl)cc3)o2)ccc1Cl was read as SUMO Mot1 rescue 304*, RTF Ca sens inh 3, Efflux pump mplx 0, cardiac RTF act 2 and ARNT-TACC3 inh -6.
`Cc1ccc(C2=N/C(=C/N3CCOCC3)C(=O)O2)cc1` gave SUMO Mot1 rescue -7, RTF Ca sens inh -8, Efflux pump mplx 0, cardiac RTF act -5, UCH37 inh 20* and ARNT-TACC3 inh 1.
Screening CSc1nnnn1-c1ccc(C(=O)O)cc1 returned SUMO Mot1 rescue -9, RTF Ca sens inh 1, Efflux pump mplx 0, cardiac RTF act 3, UCH37 inh 1 and ARNT-TACC3 inh 0.
Cn1cccc1/C=C1/SC(=S)N(CC(=O)O)C1=O was read as SUMO Mot1 rescue -8, RTF Ca sens inh -27, Efflux pump mplx 0, cardiac RTF act 20, UCH37 inh 23* and ARNT-TACC3 inh 6.
Screening CCOCCCNC(=O)c1ccc(Cn2c(=S)[nH]c3c([nH]c4ccc(OC)cc43)c2=O)cc1 returned SUMO Mot1 rescue 1, RTF Ca sens inh -1, Efflux pump mplx 0, cardiac RTF act -2, UCH37 inh -27 and ARNT-TACC3 inh -3.
Screening Cc1cc(C)n(/N=C/c2c[nH]c3ccccc23)c(=O)c1C#N returned SUMO Mot1 rescue 296*, RTF Ca sens inh 1, Efflux pump mplx 0, cardiac RTF act -1 and ARNT-TACC3 inh 0.
For CCC1CC(C(=O)Nc2ccccc2)C(=O)O1 (stereo not drawn) the results were SUMO Mot1 rescue 301*, RTF Ca sens inh -6, Efflux pump mplx 0, cardiac RTF act 9, UCH37 inh 3 and ARNT-TACC3 inh -3.
For Cc1ccc(N2CCN(N=Cc3ccccc3)CC2)cc1 the results were UCH37 inh 0.
Screening COc1cccc(/C=N/NC(=O)C(=O)NCc2ccco2)c1O returned SUMO Mot1 rescue -15, RTF Ca sens inh -16, Efflux pump mplx 0, cardiac RTF act 4 and ARNT-TACC3 inh 60*.
CC(=NN=C(C)c1cccs1)c1cccs1 was read as UCH37 inh 4.
For CC(=O)N/C(=C\c1ccccc1)C(=O)N1CCOCC1 the results were SUMO Mot1 rescue -17, RTF Ca sens inh -5, Efflux pump mplx 0, cardiac RTF act 3, UCH37 inh 5 and ARNT-TACC3 inh 3.
For CCN1C(=O)[C@H]2[C@H]3[C@H](O)[C@H](O)CC(=NOC[C@@H](C)[C@H](OCc4ccccc4)C(C)C)[C@@H]3CC[C@H]2C1=O the results were UCH37 inh 3.
Screening CC(=NNC(=O)CN1CCOCC1)C(C)(C)C returned UCH37 inh 4.
Screening CCN(CC)c1ccc(NC(=O)COC(=O)/C=C/c2nc3ccccc3s2)cc1 returned SUMO Mot1 rescue 16, RTF Ca sens inh -11, Efflux pump mplx 0, cardiac RTF act -3, UCH37 inh 0 and ARNT-TACC3 inh 7.
COc1ccccc1CN1CCN(C(=O)c2cccc3ccccc23)CC1 was read as SUMO Mot1 rescue -5, Efflux pump mplx 0 and UCH37 inh 6.
`CCn1c(C)c(C(C)=O)c(N2CCN(c3cccc(Cl)c3)CC2)nc1=S` gave SUMO Mot1 rescue 585*, RTF Ca sens inh -12, Efflux pump mplx 0, cardiac RTF act 3, UCH37 inh 7 and ARNT-TACC3 inh 2.
`CCCOc1ccc(NC(=O)CC2Nc3ccccc3NC2=O)cc1` (stereo not drawn) gave SUMO Mot1 rescue 571*, RTF Ca sens inh -4, Efflux pump mplx 0, cardiac RTF act -6, UCH37 inh 0 and ARNT-TACC3 inh -7.
